Converted amounts (≈) assume the structure as drawn.
Columns and labels:
Leishmania infantum = assay: WHO-TDR: Leishmaniasis; type: functional, organism-based, Mus musculus; details: Macrophage
Method in brief: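 The screened collection came from Life Chemicals: 10,000 diverse compounds selected after filtering for drug-likeness and reactive groups. Each was tested in a whole-organism assay against Leishmania infantum MHOM/MA(BE)/67 amastigotes inside murine peritoneal macrophages, using previously published standard procedures and a reference drug as positive control. Results are IC50 values for antiparasitic potency.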

Onchocerca ochengi = assay: WHO-TDR: Onchocerciasis; type: functional; design: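 at 12.5 µM on microfilariae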
Method in brief: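 Values are reported as percent inhibition and as IC50. They come from a whole-organism screen of a 10,000-compound diverse Life Chemicals library against microfilariae of Onchocerca ochengi or Onchocerca lienalis. The screen followed previously published standard procedures, with reference drugs as positive controls.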

Trypanosoma cruzi = assay: WHO-TDR: Chagas disease; type: functional, organism-based, Homo sapiens; details: MRC5
Method in brief: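 Following previously published standard procedures, with a reference drug as positive control, a whole-organism assay was run on Trypanosoma cruzi Tulahuen CL2 beta-galactosidase strain amastigotes inside MRC-5SV2 human lung fibroblast host cells. The 10,000 compounds tested formed a diverse Life Chemicals library filtered for drug-likeness and reactive groups. Results are expressed as IC50 for antiparasitic potency.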

Plasmodium falciparum K1 = assay: WHO-TDR: Malaria; type: functional, organism-based, Homo sapiens; details: Erythrocyte
Method in brief: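 This whole-organism screen covered 10,000 drug-likeness-filtered and reactive-group-filtered compounds from Life Chemicals. The target was the Plasmodium falciparum K1 strain in human red blood cells, and the readout was antiplasmodial IC50.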

[1] = WHO-TDR: Cytotoxicity; type: toxicity, cell-based; details: human, MRC5 cells
[2] = system: Trypanosoma brucei brucei; assay: WHO-TDR: Human African Trypanosomiasis (HAT); type: functional, organism-based; details: Squib-427
Method in brief: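 Screening used a 10,000-compound diverse library supplied by Life Chemicals and filtered for drug-likeness and reactive groups. Whole bloodstream-form parasites of Trypanosoma brucei Squib 427 strain were assayed according to previously published standard procedures, with reference drugs as positive controls. The reported measure is IC50, reflecting antiparasitic potency.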

Schistosoma mansoni = assay: WHO-TDR: Schistosomiasis; type: functional; design: concentration or dose not given beside the values
Method in brief: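 Values are reported as percent inhibition and IC50. They come from a whole-organism screen of a 10,000-compound diverse Life Chemicals library against larval and/or adult worms of Schistosoma mansoni, Puerto Rican strain. The library had been filtered for drug-likeness and reactive groups.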

Brugia malayi = assay: WHO-TDR: Lymphatic Filariasis; type: functional; design: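 tested at 10 µM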
Method in brief: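 Values are percent inhibition and IC50 from a whole-organism screen against Brugia malayi microfilariae. The compounds, 10,000 in all, came from a diverse Life Chemicals library filtered for drug-likeness and reactive groups.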

Row | SMILES | IC50 (Leishmania infantum) [µg/mL] | IC50 (Plasmodium falciparum K1) [µg/mL] | IC50 [2] [µg/mL] | % Inhibition (Onchocerca ochengi) [%] | IC50 (Trypanosoma cruzi) [µg/mL] | IC50 [1] [µg/mL] | % Inhibition (Schistosoma mansoni) [%] | % Inhibition (Brugia malayi) [%]
1 | CC1CCc2[nH]nc(-c3nc(-c4ccc(Cl)cc4)no3)c2C1 (stereo not drawn) | > 9.44 | > 9.44 | > 9.44 | 100 | 5.55 (≈ 17.6 µM) | > 9.44 | 0 | 0
2 | Cc1n[nH]c(C)c1CCc1nc(-c2ccc(Cl)cc2)no1 | > 9.08 | 1.14 (≈ 3.78 µM) | 2.13 (≈ 7.03 µM) | 100 | 1.8 (≈ 5.96 µM) | > 9.08 | 0 | 0
3 | O=c1c2nccnc2n(Cc2cccc(C(F)(F)F)c2)c(=O)n1Cc1ccc(F)cc1 | > 12.9 | 7.26 (≈ 16.9 µM) | 4.08 (≈ 9.49 µM) | 100 | 1.19 (≈ 2.76 µM) | 10 (≈ 23.2 µM) | 25 | 0
4 | CC(CC(=O)N1CCC(Cc2ccccc2)CC1)CC1=Nc2ccccc2S(=O)(=O)N1 (stereo not drawn) | > 13.2 | > 13.2 | > 13.2 | 100 | 6.58 (≈ 15 µM) | > 13.2 | 0 | 0
5 | Cc1ccc(-c2cc(CC(=O)Nc3cccc(C)n3)no2)cc1 | > 9.22 | > 9.22 | > 9.22 | 100 | > 9.22 | > 9.22 | 0 | 0
6 | COc1cccc(-c2cc(CC(=O)NCCC(C)C)no2)c1 | > 9.07 | > 9.07 | > 9.07 | 100 | > 9.07 | > 9.07 | 0 | 0
7 | COc1cccc(-c2cc(CC(=O)Nc3nc(C)cs3)no2)c1 | > 9.88 | 4.59 (≈ 13.9 µM) | > 9.88 | 100 | > 9.88 | > 9.88 | 0 | 0
8 | Cc1cc(C(=O)Nc2nnc(-c3ccco3)o2)on1 | > 7.81 | > 7.81 | > 7.81 | 100 | > 7.81 | > 7.81 | 25 | 20
9 | COc1nn(C)cc1-c1nnc(SCC(=O)N2CCC(Cc3ccccc3)CC2)n1C | 4.28 (≈ 9.71 µM) | 3.65 (≈ 8.28 µM) | 0.428 (≈ 0.971 µM) | 100 | 3.01 (≈ 6.84 µM) | 5.88 (≈ 13.3 µM) | 0 | 0
10 | O=C(Cc1csc(NC(=O)c2ccc[nH]c2=O)n1)Nc1ccc2c(c1)OCCO2 | > 12.4 | > 12.4 | > 12.4 | 0 | > 12.4 | > 12.4 | 100 | 20
11 | CC(C)(C)n1ncc2c(=O)n(CCC(=O)NCc3ccccc3Cl)cnc21 | > 11.6 | > 11.6 | > 11.6 | 0 | > 11.6 | > 11.6 | 100 | 20
12 | CC(C)(C)n1ncc2c(=O)n(CCC(=O)Nc3ccc4c(c3)OCO4)cnc21 | > 11.5 | > 11.5 | > 11.5 | 0 | > 11.5 | > 11.5 | 100 | 20
13 | CC1(C)Cc2cccc(OCCCS(=O)(=O)NCc3cccs3)c2O1 | > 11.4 | > 11.4 | > 11.4 | 100 | > 11.4 | > 11.4 | 0 | 20
14 | CC1CC(C)CN(S(=O)(=O)CCCOc2ccc3c(c2)OCO3)C1 (stereo not drawn) | > 10.7 | > 10.7 | > 10.7 | 0 | > 10.7 | 4.25 (≈ 11.9 µM) | 100 | 20

Now from value to compound, other results behind:

Row | IC50 (Leishmania infantum) [µg/mL] | IC50 (Plasmodium falciparum K1) [µg/mL] | IC50 [2] [µg/mL] | SMILES | % Inhibition (Onchocerca ochengi) [%] | IC50 (Trypanosoma cruzi) [µg/mL] | IC50 [1] [µg/mL] | % Inhibition (Schistosoma mansoni) [%] | % Inhibition (Brugia malayi) [%]
15 | 3.48 (≈ 9.71 µM) | > 10.8 | > 10.8 | COc1cccc(-c2cc(CC(=O)NCc3c(F)cccc3F)no2)c1 | 100 | > 10.8 | > 10.8 | 0 | 0
16 | 0.278 (≈ 0.971 µM) | > 8.59 | > 8.59 | Cc1cc(C(=O)Nc2nc(-c3cccnc3)cs2)on1 | 0 | 4.16 (≈ 14.5 µM) | > 8.59 | 25 | 20
17 | 3.16 (≈ 9.71 µM) | > 9.76 | > 9.76 | Cc1cc(C(=O)Nc2nc(-c3cc4ccccc4o3)cs2)on1 | 100 | > 9.76 | > 9.76 | 0 | 20
18 | > 14 | > 14 | > 14 | Cc1ccccc1OCC(=O)NCCS(=O)(=O)N1CCN(Cc2ccccc2)CC1 | 100 | > 14 | > 14 | 83.3 | 20
19 | > 14.2 | > 14.2 | > 14.2 | O=C(Cc1ccc(Cl)cc1)NCCS(=O)(=O)N1CCN(Cc2ccccc2)CC1 | 100 | > 14.2 | > 14.2 | 0 | 20
20 | > 13.5 | > 13.5 | > 13.5 | O=C(Nc1ccc(OC(F)(F)F)cc1)c1csc(NS(=O)(=O)c2cccs2)n1 | 100 | > 13.5 | > 13.5 | 0 | 20
21 | > 12.7 | > 12.7 | > 12.7 | O=C(NCCc1ccc(Cl)cc1)c1csc(NS(=O)(=O)c2ccccc2)n1 | 100 | > 12.7 | > 12.7 | 0 | 20
22 | > 11.8 | > 11.8 | > 11.8 | CC1Cc2ccccc2N1C(=O)Cc1csc(NC(=O)c2ccc[nH]c2=O)n1 (stereo not drawn) | 50 | > 11.8 | > 11.8 | 100 | 20
23 | 0.378 (≈ 0.972 µM) | > 11.7 | > 11.7 | O=C(Cc1csc(NC(=O)c2ccc[nH]c2=O)n1)Nc1ccc(Cl)cc1 | 0 | > 11.7 | > 11.7 | 0 | 20
24 | > 11.1 | > 11.1 | > 11.1 | O=C(Cc1csc(NC(=O)c2ccc[nH]c2=O)n1)NCc1ccncc1 | 0 | > 11.1 | > 11.1 | 100 | 20
25 | > 11.2 | > 11.2 | > 11.2 | O=C(Cc1csc(NC(=O)c2ccc(=O)[nH]c2)n1)NCc1cccs1 | 0 | > 11.2 | > 11.2 | 100 | 20
26 | 3.56 (≈ 9.71 µM) | > 11 | > 11 | O=C(CCn1cnc2c(cnn2-c2ccccc2)c1=O)Nc1nccs1 | 0 | > 11 | > 11 | 100 | 20

Source: ChEMBL document CHEMBL2093137, “WHO-TDR NTD Screening”
